In ChEMBL document CHEMBL4425094, “Novel Benzo[a]quinolizidine Analogs Induce Cancer Cell Death through Paraptosis and Apoptosis” (J Med Chem, 2016):
The source made the active and inactive calls. The calls are words filed in the database; no cut-off is given here.

Key:
MDA-MB-231 = test: Cytotoxicity against human MDA-MB-231 cells assessed as cell growth inhibition after 24 hrs by MTT assay; type: functional, cell-based; settings: MDA-MB-231, 24 h
In short: (§1)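 Cells seeded 24 h in RPMI 1640 + 10% FBS. RWPE-1 was kept in K-SFM with bovine pituitary extract and EGF. Cells then exposed to compounds for 24 h at 37 °C, 5% CO2, with DMSO vehicle and docetaxel as positive control. MTT added for 4 h, absorbance read at 570 nm. Triplicate runs, IC50 reported as mean of three experiments.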

HeLa = test: Cytotoxicity against human HeLa cells assessed as cell growth inhibition after 24 hrs by MTT assay; type: functional, cell-based; in short: as §1
K562 = test: Cytotoxicity against human K562 cells assessed as cell growth inhibition after 24 hrs by MTT assay; type: functional, cell-based; settings: K562, 24 h; in short: as §1
PC-3 [1] = test: Cytotoxicity against human PC3 cells assessed as cell growth inhibition after 24 hrs by MTT assay; type: functional, cell-based; settings: PC-3, 24 h; in short: as §1
DU-145 = test: Cytotoxicity against human DU145 cells assessed as cell growth inhibition after 24 hrs by MTT assay; type: functional, cell-based; settings: DU-145, 24 h; in short: as §1
MCF7 = test: Cytotoxicity against human MCF7 cells assessed as cell growth inhibition after 24 hrs by MTT assay; type: functional, cell-based; settings: MCF7, 24 h; in short: as §1
RWPE-1 = test: Cytotoxicity against human RWPE1 cells assessed as cell growth inhibition after 24 hrs by MTT assay; type: cell-based; settings: RWPE-1, 24 h; in short: as §1
PC-3 [2] = test: Induction of morphological changes in human PC3 cells assessed as formation of massive cytoplasmic vacuoles at 1 uM after 12 hrs by confocal microscopic analysis; type: functional, cell-based

Structure (SMILES) | IC50 (MDA-MB-231) | IC50 (HeLa) | IC50 (K562) | IC50 (PC-3 [1]) | IC50 (DU-145) | IC50 (MCF7) | IC50 (RWPE-1) | Activity (PC-3 [2])
C[C@@H]1C[C@@H](O)C[C@H]2c3cc(OCc4cc(C(F)(F)F)cc(C(F)(F)F)c4)c(OCc4cc(C(F)(F)F)cc(C(F)(F)F)c4)cc3CCN12 | 0.51 µM | 2.01 µM | 1.35 µM | 0.45 µM | 1.74 µM | 0.52 µM | 1.15 µM | Active
Cc1cc(C)cc(COc2cc3c(cc2OCc2cc(C)cc(C)c2)[C@@H]2C[C@](C)(O)C[C@@H](C)N2CC3)c1 | 2.35 µM | 1.25 µM | 1.46 µM | 0.89 µM | 1.95 µM | 0.5 µM | 4.77 µM | Active
Cc1cc(C)cc(COc2cc3c(cc2OCc2cc(C)cc(C)c2)[C@@H]2C[C@@H](O)C[C@@H](C)N2CC3)c1 (racemic) | 1.33 µM | 3.24 µM | 2.35 µM | 0.72 µM | 1.51 µM | 0.65 µM | 1.35 µM | Active
C[C@@H]1C[C@@H](O)C[C@H]2c3cc(OCc4ccc(Br)cc4)c(OCc4ccc(Br)cc4)cc3CCN12 | 0.88 µM | 1.16 µM | 1.22 µM | 1.24 µM | 2.58 µM | 1.29 µM |  | Active
C[C@@H]1C[C@H](O)C[C@H]2c3cc(OCc4cc(C(F)(F)F)cc(C(F)(F)F)c4)c(OCc4cc(C(F)(F)F)cc(C(F)(F)F)c4)cc3CCN12 | 0.56 µM | 2.84 µM | 1.15 µM | 0.68 µM | 1.87 µM | 1.87 µM | 2.32 µM | Active
COc1cc2c(cc1OC)[C@@H]1C[C@@H](O)C[C@@H](c3ccccc3)N1CC2 | > 20 µM | > 20 µM | > 20 µM | > 20 µM | > 20 µM | > 20 µM | > 20 µM | 
CCCCCCOc1cc2c(cc1OCCCCCC)[C@@H]1C[C@H](O)C[C@@H](C)N1CC2 | > 20 µM | > 20 µM | > 20 µM | > 20 µM | > 20 µM | > 20 µM | > 20 µM | 
Oc1cc2c(cc1O)[C@@H]1C[C@@H](O)C[C@@H](c3ccccc3)N1CC2 | > 20 µM | > 20 µM | > 20 µM | > 20 µM | > 20 µM | > 20 µM | > 20 µM | 
COc1ccc([C@@H]2C[C@H](O)C[C@H]3c4cc(OCc5ccccc5)c(OCc5ccccc5)cc4CCN23)cc1 | > 20 µM | > 20 µM | > 20 µM | > 20 µM | > 20 µM | > 20 µM | > 20 µM | 
C[C@@H]1CC(=O)C[C@H]2c3cc(OCc4ccc(Br)cc4)c(OCc4ccc(Br)cc4)cc3CCN12 (relative stereo) | > 20 µM | > 20 µM | > 20 µM | > 20 µM | > 20 µM | > 20 µM | > 20 µM | 
O=[N+]([O-])c1ccc([C@@H]2C[C@H](O)C[C@H]3c4cc(OCc5ccccc5)c(OCc5ccccc5)cc4CCN23)cc1 | > 20 µM | > 20 µM | > 20 µM | > 20 µM | > 20 µM | > 20 µM | > 20 µM | 
COc1ccc([C@@H]2C[C@H](O)C[C@H]3c4cc(OCc5cc(F)cc(F)c5)c(OCc5cc(F)cc(F)c5)cc4CCN23)cc1OC | > 20 µM | > 20 µM | > 20 µM | > 20 µM | > 20 µM | > 20 µM | > 20 µM | 
C[C@@H]1C[C@@](C)(O)C[C@H]2c3cc(OCc4cc(F)cc(F)c4)c(OCc4cc(F)cc(F)c4)cc3CCN12 | 2.81 µM | 1.29 µM | 1.13 µM | 1.29 µM | 1.33 µM | 1.98 µM | 4.45 µM | 
O=C1C[C@@H](c2ccccc2)N2CCc3cc4c(cc3[C@@H]2C1)OCO4 (relative stereo) | > 20 µM | > 20 µM | > 20 µM | > 20 µM | > 20 µM | > 20 µM | > 20 µM | 
O[C@@H]1C[C@@H](c2ccccc2)N2CCc3cc4c(cc3[C@@H]2C1)OCO4 | > 20 µM | > 20 µM | > 20 µM | > 20 µM | > 20 µM | > 20 µM | > 20 µM | 
COc1ccc([C@@H]2C[C@@H](O)C[C@H]3c4cc(OCc5ccccc5)c(OCc5ccccc5)cc4CCN23)cc1 | > 20 µM | > 20 µM | > 20 µM | > 20 µM | > 20 µM | > 20 µM | > 20 µM | 

Structure (SMILES) | IC50 (MDA-MB-231) | IC50 (HeLa) | IC50 (K562) | IC50 (PC-3 [1]) | IC50 (DU-145) | IC50 (MCF7) | IC50 (RWPE-1) | Activity (PC-3 [2])
O[C@@H]1C[C@@H](c2ccccc2)N2CCc3cc(OCc4ccccc4)ccc3[C@@H]2C1 | > 20 µM | > 20 µM | > 20 µM | > 20 µM | > 20 µM | > 20 µM | > 20 µM | 
O[C@H]1C[C@@H](c2ccccc2)N2CCc3cc(OCc4ccccc4)ccc3[C@@H]2C1 | > 20 µM | > 20 µM | > 20 µM | > 20 µM | > 20 µM | > 20 µM | > 20 µM | 
O[C@@]1(c2ccccc2)C[C@@H](c2ccccc2)N2CCc3cc(OCc4ccccc4)c(OCc4ccccc4)cc3[C@@H]2C1 | > 20 µM | > 20 µM | > 20 µM | > 20 µM | > 20 µM | > 20 µM | > 20 µM | 
CCCCCC[C@@H]1C[C@H](O)C[C@H]2c3cc(OCc4ccccc4)c(OCc4ccccc4)cc3CCN12 | > 20 µM | > 20 µM | > 20 µM | > 20 µM | > 20 µM | > 20 µM | > 20 µM | 
CCCCCCCCCCCCCCCCOc1cc2c(cc1OCCCCCCCCCCCCCCCC)[C@@H]1CC(=O)C[C@@H](C)N1CC2 | > 20 µM | > 20 µM | > 20 µM | > 20 µM | > 20 µM | > 20 µM | > 20 µM | 
COc1ccc([C@@H]2C[C@H](O)C[C@H]3c4cc(OCc5ccccc5)c(OCc5ccccc5)cc4CCN23)cc1OC | > 20 µM | > 20 µM | > 20 µM | > 20 µM | > 20 µM | > 20 µM | > 20 µM | 
O=C1C[C@@H](c2ccccc2)N2CCc3cc(OCc4ccccc4)c(OCc4ccccc4)cc3[C@@H]2C1 (relative stereo) | > 20 µM | > 20 µM | > 20 µM | > 20 µM | > 20 µM | > 20 µM | > 20 µM | 
CCCCCC[C@@H]1CC(=O)C[C@H]2c3cc(OCc4ccccc4)c(OCc4ccccc4)cc3CCN12 (relative stereo) | > 20 µM | > 20 µM | > 20 µM | > 20 µM | > 20 µM | > 20 µM | > 20 µM | 
O=C1C[C@@H](c2ccccc2)N2CCc3cc(O)c(O)cc3[C@@H]2C1 (relative stereo) | > 20 µM | > 20 µM | > 20 µM | > 20 µM | > 20 µM | > 20 µM | > 20 µM | 
O=C1C[C@@H](c2ccccc2)N2CCc3cc(OCc4ccccc4)ccc3[C@@H]2C1 (relative stereo) | > 20 µM | > 20 µM | > 20 µM | > 20 µM | > 20 µM | > 20 µM | > 20 µM | 
COc1cc2c(cc1OC)[C@@H]1CC(=O)C[C@@H](c3ccccc3)N1CC2 (relative stereo) | > 20 µM | > 20 µM | > 20 µM | > 20 µM | > 20 µM | > 20 µM | > 20 µM | 
CCC[C@@H]1CC(=O)C[C@H]2c3cc(OCc4ccccc4)c(OCc4ccccc4)cc3CCN12 (relative stereo) | > 20 µM | > 20 µM | > 20 µM | > 20 µM | > 20 µM | > 20 µM | > 20 µM | 
COc1ccc([C@@H]2CC(=O)C[C@H]3c4cc(OCc5ccccc5)c(OCc5ccccc5)cc4CCN23)cc1 (relative stereo) | > 20 µM | > 20 µM | > 20 µM | > 20 µM | > 20 µM | > 20 µM | > 20 µM | 
CC[C@@H]1CC(=O)C/C=C(/C)[C@H]2c3cc(OCc4ccccc4)c(OCc4ccccc4)cc3CCN12 (relative stereo) | > 20 µM | > 20 µM | > 20 µM | > 20 µM | > 20 µM | > 20 µM | > 20 µM | 
Cc1cc(C)cc(COc2cc3c(cc2OCc2cc(C)cc(C)c2)CN(C(=O)OC(C)(C)C)CC3)c1 | > 20 µM | > 20 µM | > 20 µM | > 20 µM | > 20 µM | > 20 µM | > 20 µM | 
O=C1C[C@@H](c2ccc([N+](=O)[O-])cc2)N2CCc3cc(OCc4ccccc4)c(OCc4ccccc4)cc3[C@@H]2C1 | > 20 µM | > 20 µM | > 20 µM | > 20 µM | > 20 µM | > 20 µM | > 20 µM | 
